The list is not random: actives were taken first. Their share in the collection is about 4%.
MT stabilizer = stabilizes microtubules in HeLa cells. HeLa tubulin immunostaining HCS, 24 h; share of cells brighter than vehicle mean+2SD. % tubulin-high responders, % at 10 µM. 200,000 compounds, 0.83% hits. AID 2205;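 active means plate Z-score above 3 for both tubulin-high and condensed-nucleus cell shares, with cell loss under 80%, at 10 µM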;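 further: anti alpha tubulin signal scored within the nucleus-defined area of each cell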
WT yeast gro inh = growth inhibition of WT yeast, mitochondrial fusion screen | mitochondrial fusion phenotypic screen, WT strain | inhibition, % at 10 µM | 190,000 compounds, 2.1% hits; in the data active means inhibition above about 58%; tested in S. cerevisiae
b-catenin transl = alters nuclear translocation of beta-catenin in HeLa cells | immunofluorescence imaging | nuclear translocation activity, % at 5 µM | 190,000 compounds, 0.3% hits | AID 1665;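 active means nuclear translocation activity above 50% at 5 µM, with a well cell count of 50 or more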;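 further: per-cell ratio of nuclear to cytoplasmic median beta-catenin stain intensity; plate controls were DMSO negative control for no effect and GSK-3 inhibitor IX positive control for full effect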
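Technique: fluorescence imaging of beta-catenin antibody stain plus DAPI / Material: human HeLa cell line / Incubation: compound treatment 24 h, 37°C, 5% CO2 / Read-out basis: % activation of per-cell nuclear versus cytoplasmic median beta-catenin signal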
KCC2 mod = KCC2 (human) Cl- transport modulation; KCC2 cells, thallium flux FluoZin-2 fluorescence; B-score of Tl+ flux slope (higher = more flux/activation; lower = inhibition) at 10 µM; Q9H2X9; 190,000 compounds, 2.2% hits;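 active means thallium flux slope and its plate-corrected score both differing from the plate sample mean at a set confidence after two filtering rounds, in either direction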;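 further: slope of fluorescence scaled to starting intensity during 10 to 20 s after thallium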
Pf gamet viab = inhibitors of late stage P. falciparum gametocyte viability. inhibition, % at 10.9 µM. P. falciparum stage V gametocytes, ATP luminescence, 24 h. 150,000 compounds, 0.065% hits;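 active means inhibition above the mean plus 3 SD of compounds within the control limits, set per campaign, cut at about 38% in these data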;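 further: 0% = DMSO wells and 100% = medium only without gametocytes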
The depositor's hits bear a star; i = inactive; x = no result shown.

SMILES	MT stabilizer	WT yeast gro inh	b-catenin transl	KCC2 mod	Pf gamet viab
COc1ccc(C(=O)NNC(=S)NC(=O)c2ccc(F)cc2)cc1Br	x	x	x	x	9
COc1cc(/C=N/NS(=O)(=O)c2ccc3ccccc3c2)ccc1OCc1ccc(C(=O)O)cc1	x	x	1	-1.5	12
CCOC(=O)/C(=C/C1=CC(=C/N(C)C)/C(=O)O1)C(C)=O	x	x	-3	i	5
CCOc1c(CNCCCSc2nc(C)cc(C)n2)cccc1OC	x	x	x	x	-15
Cc1cc(C)c(Cc2c(C)nc3c(C(=O)NCc4ccco4)cnn3c2C)c(C)c1	1	63*	x	-1.3	x
COC(=O)/C(=N/Nc1ccccc1OC)N1CCCc2ccccc21	x	x	1	-1.1	5
O=[N+]([O-])c1ccc(S(=O)(=O)N(CCCN2CCOCC2)Cc2cccs2)cc1	6	7	0	-0.0064	1
COc1ccc([N+](=O)[O-])cc1NC(=O)COC(=O)c1ccc(O)cc1	x	x	2	0.15	3
COc1cc(N=c2ssnc2Cl)cc(OC)c1	3	10	x	0.15	x
Cc1ccc(/C=N/Nc2nc(Cl)c(Cl)cc2Cl)s1	6	7	1	7.6*	x
COc1ccc(CN(C(=O)Cn2nnc(-c3ccc(C)o3)n2)C(C(=O)NCC2CCCO2)c2ccco2)cc1 (stereo unspecified)	3	-6	0	0.089	-1
CCOC(=O)c1nn(-c2ccc(F)cc2)c2nc(Nc3ccccc3)cc(=O)n12	3	10	0	-0.94	x
Cc1nn(-c2nc3ccccc3[nH]2)c(=O)c2ccccc12	2	91*	3	-0.2	61*
O=C1C=C(Nc2ccccc2)C(=O)c2ccccc21	5	64*	-2	-1.9	x
CC1CCCCC1NC(=O)CN1C(=O)CSc2cc(S(=O)(=O)N3CCCCCC3)ccc21 (stereo unspecified)	4	19	-2	-3	2
O=C(Cn1nc(-c2ccc(Cl)cc2)ccc1=O)NCc1ccc2c(c1)OCO2	3	-5	-6	-1.4	x
CCc1ccc(NC(=S)NCc2cccnc2)cc1	x	x	-1	-0.16	-1
Cc1ccc2cc(CN(CC3CCCO3)C(=S)Nc3ccccc3)c(=O)[nH]c2c1 (stereo unspecified)	16*	-14	64*	-1.2	-15
Cc1ccc(Cl)cc1NC(=S)NN	x	x	0	0.97	-9
COc1cccc(/C=N/n2nnnc2N)c1OCC#N	x	x	x	x	7
O=C(NC(=S)Nc1nc2c(s1)CSc1ccccc1-2)c1ccccc1	2	83*	-1	x	12
Cc1ccccc1OCc1n(CC(=O)OC2CC(C)CCC2C(C)C)c2ccccc2[n+]1C (stereo unspecified)	87	62*	13	-0.96	x
Cc1oc(-c2ccccc2)nc1CS(=O)CC(=O)O (stereo unspecified)	3	-14	x	2.9*	x
CC(C)C(=O)NC(=S)N(Cc1ccccc1)Cc1ccccc1	4	33	0	42*	-7
CCOC(=O)NC(NC(=S)Nc1ccc(OC)cc1)C(Cl)(Cl)Cl (stereo unspecified)	5	-2	-2	0.7	x
SMILES	MT stabilizer	WT yeast gro inh	b-catenin transl	KCC2 mod	Pf gamet viab
Cc1ccc(C(=O)c2c(NC(=O)c3cccnc3)sc3c2CCCC3)cc1	2	61*	4	-0.49	3
Cn1c(=O)c2c(nc(SCC(=O)c3ccccc3F)n2C)n(C)c1=O	2	13	1	0.0079	x
CC1CCc2cc(F)ccc2N1C(=O)CCC(=O)O (stereo unspecified)	4	12	-2	x	x
Nc1ccc(C(=O)N2CCCC2)cc1	3	-10	-2	-0.28	x
Cc1ccccc1NCC(=O)N/N=C/C(Br)=C/c1ccccc1	26*	9	4	0.16	x
COc1ccccc1C(=O)n1nc(-c2ccccc2)nc1NCc1ccco1	2	83*	x	-1.5	x
O=S(=O)(NCc1ccco1)c1ccc(S(=O)(=O)N2CCCCC2)cc1	4	-12	3	0.63	x
CC1CCCC/C1=N\NC(=S)Nc1cccnc1 (stereo unspecified)	3	-4	1	1.8	-5
C/C(=N\OCC(=O)NC12CC3CC(CC(C3)C1)C2)c1cc2ccccc2o1	3	66*	-2	0.48	10
CCCCCCOc1ccc(N2C(=O)CC(S/C(N)=N/N=C(\C)c3cccs3)C2=O)cc1 (stereo unspecified)	2	38	1	-0.68	x
CCCCCOc1ccc(NC(=O)CSc2cccc3cccnc23)cc1	2	-9	-1	5.4*	-18
CCN(CC)C(=O)CSc1nc2ccccc2c(=O)n1CCC(=O)NCc1ccc(F)cc1	2	-22	-1	x	22
O=C(Cn1cnc2c(nnn2-c2ccccc2)c1=O)NCc1ccco1	2	-2	-2	-1.3	x
CCOC(=O)Cc1ccc2sc(-c3ccccc3)nc2c1	3	64*	x	-1.9	x
C/C(=N\N=C(/N)SC1CC(=O)N(c2ccc(Cl)cc2)C1=O)c1cccs1 (stereo unspecified)	1	60*	-2	-0.41	x
O=C(NC(=S)Nc1ccccc1N1CCCC1)c1ccccc1[N+](=O)[O-]	9	43	1	16*	x
CC1CCC(C(C)C)C(OC(=O)COC(=O)c2cccn2C)C1 (stereo unspecified)	5	74*	-6	-0.93	-3
Cn1c(SCC(=O)N/N=C/C=C/c2ccco2)nc2ccccc21	3	-6	1	-1.3	0
O=C1CC(O)(C(F)F)Oc2ccc3ccccc3c21 (stereo unspecified)	2	37	-4	2.7	-6
CCOc1ccccc1C1CC(=O)NC2=C1C(=O)CCC2 (stereo unspecified)	58*	-35	22	x	13
O=C(/C=C/c1ccccc1)NC(=S)NNC(=O)c1ccco1	2	-17	-1	6.4*	x
CN(C)C(=O)c1snnc1-c1ccccc1	4	1	-9	0.97	12
Cc1c(C#N)c(NC(=O)CCl)n(Cc2ccccc2)c1C	11*	-24	3	0.16	-9
CCn1cc(C(=O)N2CCN(c3ccccn3)CC2)c(=O)c2cc(S(=O)(=O)N(C)C3CCCCC3)ccc21	2	-12	0	-0.99	-27
S=C(NCCSCc1ccccc1Cl)Nc1ccccc1	3	67*	-1	x	x
SMILES	MT stabilizer	WT yeast gro inh	b-catenin transl	KCC2 mod	Pf gamet viab
O=C(NC(=S)Nc1nc2c(s1)CCCC2)c1ccc(C(=O)c2ccccc2)cc1	5	6	x	23*	x
CCC1(c2ccc(Cl)cc2)NC(=S)N(c2ccccc2)N1 (stereo unspecified)	8	31	0	23*	1
O=C(CSc1nc2ccccc2c2nc3ccccc3n12)NCc1ccco1	3	-14	3	-1.2	-15
O=C(C1CCC(Cn2c(=S)[nH]c3ccccc3c2=O)CC1)N1CCN(c2ccccc2)CC1 (stereo unspecified)	2	x	x	0.77	10
C/C(=N/NC(=O)CNC(=O)Cc1ccc(Cl)cc1)c1ccco1	x	x	-2	x	-5
CCNc1nc(OC)nc(Oc2ccc(C(=O)OC)cc2)n1	1	-12	0	-0.38	x
CCCCc1ccc(-c2nc(NC(=O)C3C4CCC(O4)C3C(=O)O)sc2C)cc1 (stereo unspecified)	3	88*	x	-0.58	x

Screening data deposited in PubChem BioAssay by several laboratories.
